# ChEMBL document CHEMBL1949587 (Bioorg Med Chem, 2012)
# Activity calls are given as the source filed them. The rule behind the calls is not given here.
# Columns and labels:
# PC-3 = assay: Antiproliferative activity against human PC3 cells assessed as cell growth inhibition; format: cell-based
# [1] = target: Tyrosine-protein kinase Fyn (Homo sapiens, UniProt P06241); assay: Inhibition of Fyn
# CWR22R = assay: Antiproliferative activity against human 22Rv1 cells assessed as cell growth inhibition; format: cell-based
# [2] = Inhibition of PKA
# QG-56 = assay: Antiproliferative activity against human QG56 cells assessed as cell growth inhibition; format: cell-based
# [3] = target: Tyrosine-protein kinase Lck (Homo sapiens, UniProt P06239); assay: Inhibition of LCK
# NCI-N87 = assay: Antiproliferative activity against human NCI-N87 cells assessed as cell growth inhibition; format: cell-based
# [4] = target: Tyrosine-protein kinase Lyn (Homo sapiens, UniProt P07948); assay: Inhibition of Lyn
# DU-145 = assay: Antiproliferative activity against human DU145 cells assessed as cell growth inhibition; format: cell-based
# A549 = assay: Antiproliferative activity against human A549 cells assessed as cell growth inhibition; format: cell-based
# MDA-MB-231 = assay: Antiproliferative activity against human MDA-MB-231 cells assessed as cell growth inhibition; format: cell-based
# WiDr = assay: Antiproliferative activity against human WiDr cells assessed as cell growth inhibition; format: cell-based
# Focal adhesion kinase 1 = Focal adhesion kinase 1 (Homo sapiens, UniProt Q05397); assay: Inhibition of FAK
# [5] = target: Fibroblast growth factor receptor 2 (Homo sapiens, UniProt P21802); assay: Inhibition of FGFR2
# K562 = assay: Antiproliferative activity against human K562 cells assessed as cell growth inhibition; format: cell-based
# [6] = target: Epithelial discoidin domain-containing receptor 1 (Homo sapiens, UniProt Q08345); assay: Inhibition of DDR1
# MKN-45 = assay: Antiproliferative activity against human MKN45 cells assessed as cell growth inhibition; format: cell-based
# CEM/C2 = assay: Antiproliferative activity against human CEM/C2 cells assessed as cell growth inhibition; format: cell-based
# [7] = target: Insulin-like growth factor 1 receptor (Homo sapiens, UniProt P08069); assay: Inhibition of IGF1R
# Calu-6 [8] = assay: Antitumor activity against human Calu6 cells xenografted in BALB/c mouse assessed as tumor growth inhibition at 150 mg/kg, po qd for 11 days in presence of sunitinib; format: functional, organism-based; design: dose 150 mg/kg
# Outline: (§1)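 Female Balb/c nude mice carried s.c. flank Calu-6 xenografts, 5.0×10⁶ cells in Hanks' solution. At 200 mm³, mice were randomized into 4 groups (n = 5): vehicle, 150 mg/kg, sunitinib 80 mg/kg, or both. Each group dosed orally once daily for 11 days. Volume = 1/2 × long × short². Inhibition from volume change against control.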
# Calu-6 [9] = assay: Antitumor activity against human Calu6 cells xenografted in po dosed BALB/c mouse assessed as tumor growth inhibition administered qd for 11 days; format: functional; details: for ED50: Calu-6, po, 264 h
# Outline: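 Calu-6 cells in Hanks' balanced salt solution, 5.0 × 10⁶ per mouse, implanted s.c. in flank of female Balb/c nude mice. Once tumors reached 150 mm³, oral dosing once daily for 11 days. Tumor volume = 1/2 × long × short² diameter; growth inhibition from volume change in treated versus control group.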
# Calu-6 [10] = assay: Antitumor activity against human Calu6 cells xenografted in BALB/c mouse assessed as tumor growth inhibition at 150 mg/kg, po qd for 11 days; format: functional, organism-based; design: dose 150 mg/kg; outline: as §1
# [11] = Antiproliferative activity against human 10C9 cells assessed as cell growth inhibition; format: cell-based
# [12] = Inhibition of PDGFR
# IGROV-1 = assay: Antiproliferative activity against human IGROV1 cells assessed as cell growth inhibition; format: cell-based
# HT-29 = assay: Antiproliferative activity against human HT-29 cells assessed as cell growth inhibition; format: cell-based
# [13] = target: Glycogen synthase kinase-3 beta (Homo sapiens, UniProt P49841); assay: Inhibition of GSK3-beta
# HUVEC [14] = assay: Antiangiogenic activity in HUVEC assessed as inhibition of VEGF-induced cell proliferation after 4 days; format: functional, cell-based; details: Homo sapiens, 96 h
# Outline: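 HUVECs maintained in RPMI1640 with 10% FCS, 50 μg/mL heparin and ECGS, then seeded at 3000 cells/well in RPMI1640 with 5% FCS and 20 ng/mL VEGF, with compound at serially diluted concentrations. Incubated at 37 °C, 5% CO₂. Read-out is Cell Counting Kit-8, absorbance at 450 nm. Inhibition = (1−T/C)×100 against untreated control.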
# HepG2 = assay: Antiproliferative activity against human HepG2 cells assessed as cell growth inhibition; format: cell-based
# [15] = Solubility of the compound in fasted state simulated intestinal fluid at 10 mM after 2 hrs by HPLC-UV analysis; format: physicochemical
# Outline: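 Triplicate samples made from 10 mM DMSO stocks. DMSO evaporated (1 h), residue dissolved in FaSSIF and shaken 2 h. Solutions filtered, filtrate analysed by UV or HPLC-UV against a four-point calibration curve from the stocks. Result in µg/mL.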
# HCT-116 = assay: Antiproliferative activity against human HCT116 cells; format: cell-based
# [16] = target: Cyclin-dependent kinase 1 (Homo sapiens, UniProt P06493); assay: Inhibition of CDK1
# [17] = Oral bioavailability in nude mouse at 30 mg/kg by LC-MS/MS analysis; format: ADME, organism-based; details: in vivo
# Outline: (§2)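 Female nude mice given single oral dose in DMSO/Cremophor EL/1% Tween 80 (1:1:8 v/v/v) by stomach sonde. Blood taken at 30 min, 1, 2, 4, 7 and 24 h (n = 2/time point). Plasma precipitated with CH3CN/MeOH plus internal standard, filtered, measured by LC-MS/MS (LLOQ 20 ng/mL). Parameters by non-compartmental analysis; CL given as CL/F.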
# [18] = target: Tyrosine-protein kinase Yes (Homo sapiens, UniProt P07947); assay: Inhibition of YES
# HUVEC [19] = assay: Antiangiogenic activity in HUVEC co-cultured with fibroblasts assessed as inhibition of capillary-like tube formation at 20 uM after 11 days by microscopic staining method relative to control; format: functional; details: Homo sapiens, 264 h
# Outline: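 Commercial co-culture kit of HUVEC and fibroblasts, given compound at final 4 or 20 μM and held at 37 °C, 5% CO₂ for 11 days. Tubes fixed with 70% ethanol and stained for CD31, then photographed under a microscope. Tube area quantified by image analysis and inhibition calculated against control taken as 100%.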
# [20] = Antiproliferative activity against human Huh1 cells assessed as cell growth inhibition; format: cell-based; details: HuH-1
# [21] = Oral bioavailability in nude mouse at 10 mg/kg by LC-MS/MS analysis; format: ADME, organism-based; details: in vivo; outline: as §2
# Focal adhesion kinase 1, sequence (Q05397 whole entry): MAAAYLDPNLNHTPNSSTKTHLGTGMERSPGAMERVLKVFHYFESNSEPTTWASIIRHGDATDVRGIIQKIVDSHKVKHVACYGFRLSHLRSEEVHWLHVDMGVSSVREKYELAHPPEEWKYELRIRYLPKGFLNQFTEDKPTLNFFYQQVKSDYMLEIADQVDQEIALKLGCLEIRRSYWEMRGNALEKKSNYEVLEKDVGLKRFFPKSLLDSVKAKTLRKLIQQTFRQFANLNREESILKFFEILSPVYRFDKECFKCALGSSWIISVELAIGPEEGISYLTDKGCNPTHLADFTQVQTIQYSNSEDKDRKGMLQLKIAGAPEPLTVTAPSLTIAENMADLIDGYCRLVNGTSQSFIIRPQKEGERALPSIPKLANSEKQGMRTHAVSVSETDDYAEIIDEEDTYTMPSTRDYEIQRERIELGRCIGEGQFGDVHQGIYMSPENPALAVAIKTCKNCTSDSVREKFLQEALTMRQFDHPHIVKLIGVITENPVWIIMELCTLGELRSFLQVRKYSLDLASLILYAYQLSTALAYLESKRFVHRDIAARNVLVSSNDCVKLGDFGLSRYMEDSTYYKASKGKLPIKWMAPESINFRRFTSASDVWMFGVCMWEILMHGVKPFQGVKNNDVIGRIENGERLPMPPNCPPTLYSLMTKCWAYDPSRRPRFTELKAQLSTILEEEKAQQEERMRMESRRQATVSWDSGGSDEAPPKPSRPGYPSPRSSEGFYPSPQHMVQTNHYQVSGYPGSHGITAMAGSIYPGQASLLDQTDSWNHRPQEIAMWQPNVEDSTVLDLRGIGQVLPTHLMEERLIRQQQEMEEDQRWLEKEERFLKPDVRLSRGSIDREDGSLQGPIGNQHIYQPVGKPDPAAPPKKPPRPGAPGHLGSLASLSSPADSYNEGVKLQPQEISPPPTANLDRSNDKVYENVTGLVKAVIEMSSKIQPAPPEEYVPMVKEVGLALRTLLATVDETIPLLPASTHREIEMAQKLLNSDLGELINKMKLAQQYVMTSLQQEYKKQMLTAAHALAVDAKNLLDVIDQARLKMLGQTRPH
# Cyclin-dependent kinase 1, sequence (P06493 whole entry): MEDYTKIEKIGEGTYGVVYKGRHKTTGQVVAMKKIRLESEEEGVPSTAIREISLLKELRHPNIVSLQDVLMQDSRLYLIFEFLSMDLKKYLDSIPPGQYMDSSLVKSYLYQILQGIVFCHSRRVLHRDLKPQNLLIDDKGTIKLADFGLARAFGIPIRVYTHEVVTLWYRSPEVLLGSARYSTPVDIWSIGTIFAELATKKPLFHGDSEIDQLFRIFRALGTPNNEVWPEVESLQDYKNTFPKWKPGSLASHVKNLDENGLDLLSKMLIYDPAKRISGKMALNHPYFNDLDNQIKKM
# Tyrosine-protein kinase Lck, sequence (P06239 whole entry): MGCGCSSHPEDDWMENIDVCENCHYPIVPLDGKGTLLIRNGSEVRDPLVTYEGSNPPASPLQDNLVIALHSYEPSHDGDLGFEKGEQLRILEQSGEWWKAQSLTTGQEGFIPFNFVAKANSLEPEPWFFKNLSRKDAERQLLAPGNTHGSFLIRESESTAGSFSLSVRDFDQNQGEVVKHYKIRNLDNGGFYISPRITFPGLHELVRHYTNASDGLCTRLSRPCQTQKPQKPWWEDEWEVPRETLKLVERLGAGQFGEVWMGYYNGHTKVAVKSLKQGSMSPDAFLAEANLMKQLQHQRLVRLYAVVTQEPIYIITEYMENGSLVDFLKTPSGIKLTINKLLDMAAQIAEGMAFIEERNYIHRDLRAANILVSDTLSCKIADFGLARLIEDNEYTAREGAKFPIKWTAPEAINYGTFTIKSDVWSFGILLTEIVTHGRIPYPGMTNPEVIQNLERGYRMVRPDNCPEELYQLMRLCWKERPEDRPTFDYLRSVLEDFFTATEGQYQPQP
# Tyrosine-protein kinase Yes, sequence (P07947 whole entry): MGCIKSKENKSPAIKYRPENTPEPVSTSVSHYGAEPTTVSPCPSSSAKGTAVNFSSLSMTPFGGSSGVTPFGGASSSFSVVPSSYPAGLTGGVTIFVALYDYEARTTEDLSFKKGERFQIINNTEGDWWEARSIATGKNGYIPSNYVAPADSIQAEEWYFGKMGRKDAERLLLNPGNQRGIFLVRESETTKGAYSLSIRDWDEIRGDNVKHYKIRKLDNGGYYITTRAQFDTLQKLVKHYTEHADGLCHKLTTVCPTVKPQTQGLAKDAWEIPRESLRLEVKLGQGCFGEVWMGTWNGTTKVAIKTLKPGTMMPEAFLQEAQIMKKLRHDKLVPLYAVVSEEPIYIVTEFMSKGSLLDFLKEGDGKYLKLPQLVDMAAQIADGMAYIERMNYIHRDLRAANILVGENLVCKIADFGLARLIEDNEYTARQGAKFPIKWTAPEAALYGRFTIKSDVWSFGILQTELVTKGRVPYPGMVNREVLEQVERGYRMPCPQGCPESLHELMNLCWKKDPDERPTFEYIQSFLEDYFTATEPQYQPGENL
# Tyrosine-protein kinase Lyn, sequence (P07948 whole entry): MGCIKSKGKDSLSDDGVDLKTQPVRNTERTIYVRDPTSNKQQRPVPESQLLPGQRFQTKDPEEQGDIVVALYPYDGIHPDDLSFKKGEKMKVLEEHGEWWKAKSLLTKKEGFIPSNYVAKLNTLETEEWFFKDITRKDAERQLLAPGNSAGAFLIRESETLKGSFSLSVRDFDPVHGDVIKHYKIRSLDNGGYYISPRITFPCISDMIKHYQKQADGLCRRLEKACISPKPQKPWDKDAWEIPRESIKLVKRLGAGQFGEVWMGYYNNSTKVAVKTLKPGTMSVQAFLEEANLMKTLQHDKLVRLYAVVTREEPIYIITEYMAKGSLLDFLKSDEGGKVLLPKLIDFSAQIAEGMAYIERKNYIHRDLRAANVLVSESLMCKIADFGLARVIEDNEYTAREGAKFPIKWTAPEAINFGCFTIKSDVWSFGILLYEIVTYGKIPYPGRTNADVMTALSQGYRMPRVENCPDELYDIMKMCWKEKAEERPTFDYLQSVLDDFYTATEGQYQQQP
# Epithelial discoidin domain-containing receptor 1, sequence (Q08345 whole entry, the tested form may be a part): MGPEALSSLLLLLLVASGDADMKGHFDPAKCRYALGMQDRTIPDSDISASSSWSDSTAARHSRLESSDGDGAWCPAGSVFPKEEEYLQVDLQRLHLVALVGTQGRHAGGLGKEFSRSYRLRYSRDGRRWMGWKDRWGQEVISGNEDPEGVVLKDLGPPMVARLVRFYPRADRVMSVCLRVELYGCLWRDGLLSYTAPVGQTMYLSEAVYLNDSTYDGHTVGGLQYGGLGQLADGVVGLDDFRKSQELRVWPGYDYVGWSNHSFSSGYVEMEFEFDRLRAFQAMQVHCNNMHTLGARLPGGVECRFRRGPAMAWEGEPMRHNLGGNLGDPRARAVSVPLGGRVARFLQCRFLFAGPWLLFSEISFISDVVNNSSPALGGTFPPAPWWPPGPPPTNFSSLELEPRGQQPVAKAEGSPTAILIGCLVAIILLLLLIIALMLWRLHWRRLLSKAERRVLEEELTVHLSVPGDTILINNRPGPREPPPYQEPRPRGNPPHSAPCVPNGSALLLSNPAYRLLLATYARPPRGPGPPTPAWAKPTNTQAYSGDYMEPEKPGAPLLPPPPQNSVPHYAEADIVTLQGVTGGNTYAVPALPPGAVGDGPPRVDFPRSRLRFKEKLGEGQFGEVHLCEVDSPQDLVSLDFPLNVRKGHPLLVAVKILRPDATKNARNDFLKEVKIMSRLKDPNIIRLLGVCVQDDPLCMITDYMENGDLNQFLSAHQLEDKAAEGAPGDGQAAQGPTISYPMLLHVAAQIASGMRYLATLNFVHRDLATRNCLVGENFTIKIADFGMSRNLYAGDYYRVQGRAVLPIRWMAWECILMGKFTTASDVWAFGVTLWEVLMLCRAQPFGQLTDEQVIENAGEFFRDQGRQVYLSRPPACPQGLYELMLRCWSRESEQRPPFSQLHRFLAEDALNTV
# Fibroblast growth factor receptor 2, sequence (P21802 whole entry): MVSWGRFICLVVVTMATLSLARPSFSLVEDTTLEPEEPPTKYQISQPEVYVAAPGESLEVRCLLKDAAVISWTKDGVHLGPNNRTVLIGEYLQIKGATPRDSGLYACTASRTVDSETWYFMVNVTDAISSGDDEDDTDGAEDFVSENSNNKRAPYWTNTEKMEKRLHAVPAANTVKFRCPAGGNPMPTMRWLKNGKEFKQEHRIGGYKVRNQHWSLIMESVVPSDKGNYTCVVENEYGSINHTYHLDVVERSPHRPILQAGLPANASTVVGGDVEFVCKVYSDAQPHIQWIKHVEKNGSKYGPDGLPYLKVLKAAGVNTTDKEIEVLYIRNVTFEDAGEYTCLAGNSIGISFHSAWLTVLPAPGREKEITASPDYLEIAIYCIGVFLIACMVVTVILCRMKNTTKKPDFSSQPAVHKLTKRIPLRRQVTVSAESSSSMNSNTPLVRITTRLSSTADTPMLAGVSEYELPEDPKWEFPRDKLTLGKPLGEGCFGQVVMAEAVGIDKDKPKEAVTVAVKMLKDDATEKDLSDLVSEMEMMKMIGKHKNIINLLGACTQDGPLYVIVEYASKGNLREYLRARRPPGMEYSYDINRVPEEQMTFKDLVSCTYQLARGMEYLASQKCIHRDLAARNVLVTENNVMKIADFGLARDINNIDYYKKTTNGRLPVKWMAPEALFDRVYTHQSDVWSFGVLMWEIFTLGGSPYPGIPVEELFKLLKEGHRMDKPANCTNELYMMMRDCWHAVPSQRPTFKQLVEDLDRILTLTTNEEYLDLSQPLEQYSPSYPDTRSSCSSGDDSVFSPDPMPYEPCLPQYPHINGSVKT
SMILES,IC50 (PC-3) [µM],IC50 [1] [µM],IC50 (CWR22R) [µM],IC50 [2] [µM],IC50 (QG-56) [µM],IC50 [3] [µM],IC50 (NCI-N87) [µM],IC50 [4] [µM],IC50 (DU-145) [µM],IC50 (A549) [µM],IC50 (MDA-MB-231) [µM],IC50 (WiDr) [µM],IC50 (Focal adhesion kinase 1) [µM],IC50 [5] [µM],IC50 (K562) [µM],IC50 [6] [µM],IC50 (MKN-45) [µM],IC50 (CEM/C2) [µM],IC50 [7] [µM],TGI (Calu-6 [9]),also measured
COc1ccc(C(=O)NC[C@@H](O)CO)cc1/C=C/c1ccc(Cl)cc1,24,> 50,8.6,> 50,23,> 50,52,> 50,5.3,13,39,7,> 50,> 50,29,> 50,5.7,30,> 50,Dose-dependent effect,"TGI (Calu-6 [8]): Active; ED50 (Calu-6 [9]): 3.2 mg/kg; TGI (Calu-6 [10]): Active; IC50 [11]: 38 µM; IC50 [12]: > 50 µM; IC50 (IGROV-1): 0.92 µM; IC50 (HT-29): 10 µM; IC50 [13]: > 50 µM; IC50 (HUVEC [14]): 0.48 µM; IC50 (HepG2): 16 µM; solubility at 2 h, 10000 µM [15]: 225 µg/mL; IC50 (HCT-116): 13 µM; IC50 [16]: > 50 µM; bioavailability [17]: 100%; IC50 [18]: > 50 µM; inhibition at 20 µM (HUVEC [19]): 86%; IC50 [20]: 30 µM"
COc1ccc(C(=O)NC[C@H](O)CO)cc1/C=C/c1ccc(Cl)cc1,17,> 50,21,> 50,21,> 50,52,> 50,23,18,38,15,> 50,> 50,36,> 50,26,30,> 50,Dose-dependent effect,"bioavailability [21]: 90%; ED50 (Calu-6 [9]): 2.3 mg/kg; IC50 [11]: 50 µM; IC50 [12]: > 50 µM; IC50 (IGROV-1): 1.4 µM; IC50 (HT-29): 16 µM; IC50 [13]: > 50 µM; IC50 (HUVEC [14]): 0.25 µM; IC50 (HepG2): 28 µM; solubility at 2 h, 10000 µM [15]: 263 µg/mL; IC50 (HCT-116): 21 µM; IC50 [16]: > 50 µM; IC50 [18]: > 50 µM; inhibition at 20 µM (HUVEC [19]): 93%; IC50 [20]: 30 µM"
